According to ChEMBL document CHEMBL3588747, “Virtual High-Throughput Screening To Identify Novel Activin Antagonists” (J Med Chem, 2015):
Activity calls are given as the source filed them. The rule behind the calls is not given here.

How the values were obtained:
Mus musculus [1] = assay: Toxicity in ovariectomized CD1 mouse assessed as liver and kidney histopathology at 60 mg/kg, sc twice daily for 2 days; assay type: organism-based; conditions: in vivo, 48 h
In short: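 Ovariectomized CD1 mice given vehicle or 60 mg/kg subcutaneously, 4 doses over 2 days; kidney and liver fixed in Modified Davidson's fixative 5 days at 4 °C, paraffin-embedded, H&E stained for histopathology.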

HepG2 = assay: […] in human HepG2 cells assessed as cell viability after 96 hrs by MTT assay; assay type: functional, cell-based; conditions: HepG2, 96 h
In short: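 HepG2 cells (5 × 10^4/well) treated with 1 nM activin A alone (DMSO solvent control) or with compound 1.6–200 µM or Fst288 0.5–8 nM, 96 h at 37 °C in DMEM with 0.2% FBS, pyruvate, glutamine. MTT added 0.5–1 h for viability as reversal of activin-induced apoptosis; IC50 from sigmoidal variable-slope fit; means ± SD.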

Mus musculus [2] = assay: Inhibition of activin - stimulated serum FSH level in ovariectomized CD1 mouse at 30 mg/kg, sc by ELISA (reference value: 100%); assay type: functional
In short: (§1)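 Ovariectomized 12-week-old CD1 mice dosed subcutaneously twice daily for 2 days (4 doses); vehicle TBS or DMSO; Fst288 200 µg/kg for 3 doses as reference. Serum then collected, stored −20 °C, FSH measured by ELISA (sensitivity 0.35 mIU/mL, read 450 nm); vehicle mean set to 100%. 5–7 mice per group, 10 controls; one-way ANOVA with Tukey.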

[3] = target: T1, Inhibin beta A chain (Homo sapiens) (UniProt P08476); assay: Inhibition of interaction of activin A (unknown origin)/ActRIIA-ECD complex with ALK4-ECD-Fc after 120 secs by competitive binding/ Blitz binding assay
T1 sequence (whole entry): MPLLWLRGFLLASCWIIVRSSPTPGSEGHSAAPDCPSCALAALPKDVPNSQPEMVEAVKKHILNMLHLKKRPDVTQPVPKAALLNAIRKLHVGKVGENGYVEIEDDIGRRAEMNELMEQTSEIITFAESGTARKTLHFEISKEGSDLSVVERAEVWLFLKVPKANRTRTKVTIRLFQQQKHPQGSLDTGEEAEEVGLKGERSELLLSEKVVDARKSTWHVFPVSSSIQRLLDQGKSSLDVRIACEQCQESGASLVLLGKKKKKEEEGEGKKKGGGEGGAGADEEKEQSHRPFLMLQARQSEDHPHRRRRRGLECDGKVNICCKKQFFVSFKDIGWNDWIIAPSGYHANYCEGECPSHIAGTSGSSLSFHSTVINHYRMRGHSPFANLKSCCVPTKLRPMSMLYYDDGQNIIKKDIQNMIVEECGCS
In short: (§2)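 ALK4-ECD-Fc (50 ng/mL) captured on a protein A biosensor for 120 s, then dipped into activin A/ActRIIA-ECD premixed 1:2 molar, 1.6 µM final in PBS, with solvent or compound at 0.4, 1.6, 6.25 or 25 µM; 120 s association, 120 s dissociation in PBS; wavelength shift monitored by Blitz.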

[4] = target: T1, Inhibin beta A chain (Homo sapiens); assay: Inhibition of interaction of activin A (unknown origin)/ActRIIA-ECD complex with ALK4-ECD-Fc at 25 uM after 120 secs by competitive binding/ Blitz binding assay; in short: as §2
[5] = target: Growth/differentiation factor 8 (Homo sapiens) (UniProt O14793); assay: Inhibition of interaction of myostatin (unknown origin)/ActRIIA-ECD complex with ALK4-ECD-Fc at 25 uM after 120 secs by competitive binding/ Blitz binding assay
In short: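 Blitz biolayer assay: ALK4-ECD-Fc (50 ng/mL) captured on protein A biosensor 120 s, exposed to myostatin/ActRIIA-ECD premixed 1:2 molar at 1.6 µM final in PBS with solvent or compound at 25 µM; 120 s association, 120 s dissociation; real-time wavelength shift.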

Mus musculus [6] = assay: Inhibition of activin - stimulated serum FSH level in ovariectomized CD1 mouse at 60 mg/kg, sc by ELISA (reference value: 100%); assay type: functional; in short: as §1
Mus musculus [7] = assay: Toxicity in ovariectomized CD1 mouse assessed as change in behavior at 60 mg/kg, sc twice daily for 2 days; assay type: organism-based; conditions: in vivo, 48 h
In short: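 Ovariectomized 12-week-old CD1 mice given subcutaneous compound twice daily for 2 days (4 doses); behaviour observed after injection.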

[8] = target: T2, Inhibin beta A chain (Mus musculus) (UniProt Q04998); assay: Inhibition of activin A stimulated 4 day old CD1 mouse ovarian cell proliferation at 200 uM for 4 days by BrdU assay
T2 sequence (whole entry): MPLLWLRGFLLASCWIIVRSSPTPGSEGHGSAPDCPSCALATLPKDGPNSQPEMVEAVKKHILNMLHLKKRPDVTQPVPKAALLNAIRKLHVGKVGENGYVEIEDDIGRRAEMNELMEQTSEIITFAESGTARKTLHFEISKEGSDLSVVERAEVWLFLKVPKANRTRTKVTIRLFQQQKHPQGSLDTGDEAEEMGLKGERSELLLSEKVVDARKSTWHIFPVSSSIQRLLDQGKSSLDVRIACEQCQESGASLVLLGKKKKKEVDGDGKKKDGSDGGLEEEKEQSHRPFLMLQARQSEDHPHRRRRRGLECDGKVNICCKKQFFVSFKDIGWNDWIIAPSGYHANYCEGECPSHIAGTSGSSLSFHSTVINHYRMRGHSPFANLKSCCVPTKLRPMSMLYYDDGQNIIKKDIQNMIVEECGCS
In short: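 Ovaries from 4-day-old CD1 mice cultured on membrane inserts in DMEM/F12 with 0.03% BSA with 1 nM activin A plus compound at 200 µM (DMSO control; Fst288 4 nM or inhibin A 8 nM references) for 4 days, then 10 µM BrdU for 24 h. Genomic DNA (150 ng) denatured, dot-blotted, probed with anti-BrdU, ECL, densitometry; three independent experiments; ANOVA/Tukey.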

[9] = Solubility of the compound in cell growth medium up to 200 uM after 24 hrs by upright light microscopy; assay type: physicochemical
In short: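 Compound from 50 mM DMSO stock diluted to 200 µM final in DMEM-F12 with 5% FBS, 1% penicillin/streptomycin, […] D-glucose, held 24 h; precipitate checked visually under upright light microscope.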

[10] = target: T1, Inhibin beta A chain (Homo sapiens); assay: Inhibition of interaction of activin A (unknown origin) with ActRIIA-ECD complex at 25 uM after 120 secs by competitive binding/ Blitz binding assay
In short: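 Protein A biosensor (Blitz, dip-and-read) loaded with ActRIIA-ECD-Fc; activin A at 1.6 µM final, with solvent or compound at 25 µM, 120 s association and 120 s dissociation in PBS; real-time wavelength shift recorded.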

[11] = Cytotoxicity against mouse LbetaT2 cells assessed as reduction in cell viability at 100 uM after 24 hrs by MTT assay; assay type: functional
In short: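 LβT2 gonadotrope cells seeded 5 × 10^4/well, grown 24 h in DMEM-F12 with 5% FBS and […] D-glucose, then exposed to compound at 10 or 100 µM in growth medium for 24 h. MTT added for a further 2–3 h; absorbance at 490 nm as viability.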

[12] = target: T3, Growth/differentiation factor 8 (Mus musculus, UniProt O08689); assay: Antagonist activity at myostatin in mouse LbetaT2 cells transfected with -338 promoter region of FSHbeta gene conjugated to luciferase reporter assessed as inhibition of FSHbeta promoter activation by luciferase assay; assay type: cell-based
T3 sequence (O08689 whole entry): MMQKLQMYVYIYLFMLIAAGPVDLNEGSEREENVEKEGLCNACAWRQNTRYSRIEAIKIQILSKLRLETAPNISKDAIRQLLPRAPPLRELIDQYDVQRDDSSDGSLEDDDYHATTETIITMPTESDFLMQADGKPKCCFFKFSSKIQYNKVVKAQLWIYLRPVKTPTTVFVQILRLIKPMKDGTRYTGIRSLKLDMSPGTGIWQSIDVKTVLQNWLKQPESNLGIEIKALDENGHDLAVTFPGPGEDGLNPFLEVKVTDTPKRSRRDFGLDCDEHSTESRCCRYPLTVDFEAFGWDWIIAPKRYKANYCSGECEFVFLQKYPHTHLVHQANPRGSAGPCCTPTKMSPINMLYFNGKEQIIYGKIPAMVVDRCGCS
In short: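 Stable −338FSHβ-Luc LβT2 cells were plated at 5 × 10^4/well. They were stimulated with myostatin (0.2 nM) plus DMSO solvent control, or with compound at 0.8–100 µM, for 6 h at 37 °C in serum-free, phenol red-free DMEM-F12. Cells were lysed for luciferase readout. Runs were in triplicate across three experiments, and IC50 came from a sigmoidal variable-slope fit, reported as mean ± SD.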

Inhibin beta A chain = target: T4, Inhibin beta A chain (Mus musculus, UniProt Q04998); assay: Antagonist activity at activin A in mouse LbetaT2 cells transfected with -338 promoter region of FSHbeta gene conjugated to luciferase reporter assessed as inhibition of FSHbeta promoter activation by luciferase assay; assay type: cell-based
T4 sequence (Q04998 whole entry): T2 sequence (whole entry)
In short: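 −338FSHβ-Luc stably transfected LβT2 cells, 5 × 10^4 cells/well, plated 24 h, then given activin A (0.2 nM) with compound at 0.4–100 µM (in DMSO) or Fst288 0.05–4 nM as control, 6 h at 37 °C in serum-free, phenol red-free DMEM-F12. Cells lysed, luciferase activity read; IC50 from sigmoidal variable-slope fit; means ± SD.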

Mus musculus [13] = assay: Inhibition of activin - stimulated serum FSH level in ovariectomized CD1 mouse at 15 mg/kg, sc by ELISA (reference value: 100%); assay type: functional, organism-based; in short: as §1

Row | SMILES | IC50 (HepG2) [µM] | solubility [9] | inhibition at 100 µM [11] [%] | IC50 (Inhibin beta A chain) [µM] | also measured
1 | CCn1c(-c2cccnc2)nc2cc(NC(=O)COC)cc(C(=O)NCc3ccccc3)c21 | 12.1 | soluble | < 20 | 3.67 | Activity (Mus musculus [1]): Non-toxic; inhibition in vivo at 30 mg/kg (Mus musculus [2]): 70%; inhibition [3]: Dose-dependent effect; Activity [4]: Active; Activity [5]: inactive; inhibition in vivo at 60 mg/kg (Mus musculus [6]): 70%; Activity (Mus musculus [7]): Non-toxic; inhibition [8]: Active; Activity [10]: inactive; IC50 [12]: 47.9 µM; Activity (Mus musculus [13]): inactive
2 | O=C(NCc1cccc(F)c1)[C@@H]1CCC(=O)N(CCCN2CCCC2=O)C1 | – | soluble | < 20 | > 100 | –
3 | O=C(N[C@H](Cc1ccc2c(c1)OCO2)C(=O)N[C@@H](Cc1c[nH]c2ccccc12)C(=O)O)c1ccccc1 | – | soluble | < 20 | > 100 | –
4 | Cn1cc(CN2C[C@H](OCc3cccnc3)CN(Cc3ccc(C#CC(C)(C)O)cc3)CC2=O)cn1 | 43.9 | soluble | < 20 | 4.25 | –
5 | CCCn1ncc(CN2CCN(CCCc3ccccc3)[C@@H](CCO)C2)c1C | – | soluble | < 20 | > 100 | –
6 | O=C1CC[C@](CCC(=O)N2CCC([C@@H](O)c3cccnc3)CC2)(Cc2cccc3ccccc23)N1 | > 200 | soluble | < 20 | 23.6 | –
7 | O=C(NCc1ccccc1)c1nn(CCO)c2c1CN(C1CCCC1)CC2 | – | soluble | < 20 | > 100 | –
8 | COc1ccc(OC[C@@H](O)CN2CCC(O)CC2)c(CNCCc2cccnc2)c1 | 47.3 | soluble | < 20 | 4.18 | –
9 | CC(C)(O)C#Cc1ccc(CN2CCC[C@@H](CCC(=O)N3CCOCC3)C2)s1 | 23.2 | soluble | < 20 | 4.42 | inhibition [8]: Active
10 | COc1cccc(CO[C@H]2CN(CCc3ccccc3)C(=O)CN(C(=O)[C@@H]3CNC(=O)C3)C2)c1 | – | soluble | < 20 | > 100 | –
11 | Cc1n[nH]c(O)c1C(c1ccc(-c2ccccc2C(=O)O)o1)c1c(C)n[nH]c1O | – | soluble | < 20 | > 100 | –
